Drawing on ChEMBL document CHEMBL5321217, “Identification of pyrrolo[3',4':3,4]cyclohepta[1,2-d][1,2]oxazoles as promising new candidates for the treatment of lymphomas” (Eur J Med Chem, 2023), this text covers Activity, IC50 and inhibition for 2 compounds.

The test system of series [1] is A549. Nature of the series: Induction of cell cycle arrest in human A549 cells assessed as accumulation of cells at G2/M phase at 5 uM incubated for 24 hrs by PI staining based flow cytometry analysis. Type of series: functional. The essentials:
(§1)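 Seeding in 6-well plates, 2 mL medium: A549 5×10^4, CCRF-CEM 2.5×10^5, VL51 2.0×10^5. 24 h treatment, A549 detached with trypsin-EDTA. Cells fixed in 70% ice-cold ethanol, PI-labelled, analysed by flow cytometry. Mean of two independent experiments.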
A general note: In flow cytometry, cells or beads pass a laser one at a time.

Series [2] can be described thus: Cytotoxicity against resting human PBL cells assessed as inhibition of cell growth measured after 72 hrs by MTT assay. It counts as toxicity, cell-based. The following applies: resting human peripheral blood lymphocytes (PBL). A general note: Formazan colour is commonly taken as a measure of viable cells.
A short description of series [3]: Cytotoxicity against PHA-induced human PBL cells assessed as inhibition of cell growth measured after 72 hrs by MTT assay. It counts as toxicity, cell-based. The conditions noted are these: PHA-induced human peripheral blood lymphocytes (PBL).
Series [4] has as its target T1, Tubulin (Homo sapiens) (UniProt P68371+Q9H4B7+P0DPH7+P68366+Q13509+Q71U36+P04350+Q3ZCM7+P07437+P68363+Q9BQE3+Q6PEY2+Q13885+Q9BVA1+Q9BUF5). The series is described as follows: Inhibition of [3H]colchicine binding to tubulin (unknown origin) at 5 uM relative to control. It counts as protein-complex assay. The essentials:
(§2)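 Colchicine-site competition: 0.5 μM tubulin with 5.0 μM [3H]colchicine and inhibitor at 5.0 μM, or 25 μM where stated.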

The subject of series [5] is VL51. Nature of the series: Induction of mitochondrial membrane potential depolarization in human VL51 cells at 0.5 to 1 uM measured after 24 hrs by JC-1 fluorescent dye based flow cytometry analysis. It counts as functional, cell-based. The conditions noted are these: dose 0.5-1 µM. The essentials: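 VL51 cells treated 24 h at 0.5 and 1.0 μM, labelled with JC-1, analysed by flow cytometry in FL1 and FL2 channels.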

Series [6] deals with CCRF-CEM. Nature of the series: Induction of cell cycle arrest in human CCRF-CEM cells assessed as accumulation of cells at G2/M phase at 10 uM incubated for 24 hrs by PI staining based flow cytometry analysis. Type of series: functional. The essentials: as §1
In series [7] the target is T1, Tubulin (Homo sapiens). The series is described as follows: Inhibition of [3H]colchicine binding to tubulin (unknown origin) at 25 uM relative to control. Type of series: protein-complex assay. The essentials:
as §2

Series [8] deals with VL51. The series is described as follows: Induction of cell cycle arrest in human VL51 cells assessed as increase in mitotic cells at 0.5 to 1 uM incubated for 24 hrs by PI staining based flow cytometry analysis. Type of series: functional. The conditions noted are these: dose 0.5-1 µM.
Series [9] deals with Tubulin. The series is described as follows: Inhibition of tubulin assembly (unknown origin). It counts as protein-complex assay, Homo sapiens.
The subject of series [10] is VL51. Nature of the series: Induction of cell cycle arrest in human VL51 cells assessed as accumulation of cells at G2/M phase at 5 uM incubated for 24 hrs by PI staining based flow cytometry analysis. Type of series: functional. The essentials:
as §1

Activity calls are given as the source filed them. The rule behind the calls is not given here.

Usually IC50 stands for the concentration that inhibits the measured activity by half. What is called inhibition is the percentage by which the read-out fell short of the control. Read a high inhibition as a strong effect. Regarding `COc1ccc(Cn2cc3c(c2-c2ccccc2)CCCc2cnoc2-3)cc1`, the result in series [1], in series [6] and in series [10] was Active. In addition, the IC50 at 72 h in series [2] and in series [3] was greater than 10 µM each time. Also, the inhibition stood at 1.8% in [4] and 19% in series [7]. Moreover, the outcome in series [5] and in [8] was inactive. The compound further came in with a half-inhibitory concentration (IC50) in series [9] of 1.1 µM.

In series [4], `COc1ccc(Cn2cc3c(c2-c2ccc(OC)cc2)CCCc2cnoc2-3)cc1` came in with an inhibition of 7.7%. The same compound displayed an IC50 in [9] of 4.6 µM.
